Results on 96 molecules are retold here after ChEMBL document CHEMBL4513216, “Probing the Open Global Health Chemical Diversity Library for Multistage-Active Starting Points for Next-Generation Antimalarials” (ACS Infect Dis, 2020).

A short description of this data set: Toxicity liver stage against HepG2, at 10uM. It counts as cell-based. On the set-up: test concentration 10 uM, cell line HepG2-A16-CD81EGFP. The conditions noted are these: human, HepG2-A16-CD81EGFP cells; read-out: INHIBITION
Summed up:
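Uninfected HepG2-A16-CD81EGFP cells, 3 × 10^3 per well, 1536-well, plated on prespotted compound at 10 μM final, parasite-free screening media added to match infected plates; puromycin 10 μM positive, DMSO 0.5% negative; run in parallel with 48 h PbLuc assay at 37 °C, 5% CO2; viability by CellTiter-Glo luminescence, normalized to controls.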
Consider `CCOc1cc(C)nc(N2CCN(Cc3nccn3C)CC2)n1`, for which the cytotoxicity at 10 µM is -4.04%. `O=C1CCN(C(=O)NCc2cccc(Oc3ccccc3)c2)CCN1`: the cytotoxicity at 10 µM is 4.11%. Under `CN(Cc1ccccc1)C(=O)CN1CCCC1c1cnn(C)c1` (stereo unspecified) stands 6.91%; under `COCC1CC2(CCN(Cc3ccncc3)CC2)CN1C(C)C` (stereo unspecified), 1.73%; under `FC(F)(F)c1cc(-c2cccs2)nc(N2CCN3CCCC3C2)n1` (stereo unspecified), 10.7%. The figure for `CS(=O)(=O)N1CCO[C@@H]2CN(C(=O)N3CCOCC3)CC[C@@H]2C1` is -105%.

For the molecule `CCCOC1Sc2nnc(C)n2N=C1c1ccccc1` (stereo unspecified), the cytotoxicity at 10 µM came to 1.57%. The figure for `Cc1noc(C(C)Nc2ccc3oc(C(C)C)nc3c2)n1` (stereo unspecified) is -7.84%; for `CCC1CN(C(=O)Cc2coc(-c3ccccc3)n2)CCO1` (stereo unspecified) it is 3.06%. As for `Cc1cccnc1NC(=O)C1CSc2ncc(C)c(=O)n2C1` (stereo unspecified), the cytotoxicity at 10 µM was -1.62%. The figure for `O=C(O)[C@]12CCCN(Cc3nccs3)[C@@H]1CCN(c1cnccn1)C2` is -0.911%; for `Cc1noc(-c2cnc(NCC3CCCO3)nc2-c2ccco2)c1C` (stereo unspecified) it is 7.74%; for `COc1cccc2[nH]c(C(=O)N3CCNCC3C(N)=O)cc12` (stereo unspecified) it is 4.57%. Under `Cc1cnn(CC2CN(Cc3nnc(C4CC4)o3)CCO2)c1` (stereo unspecified) stands -11.8%; under `Cc1nc(CCCNC(=O)c2c(F)cccc2Br)n[nH]1`, -1.39%; under `Cc1nn(C)c(C)c1C1CCCN1Cc1nc2ccccc2c(=O)[nH]1` (stereo unspecified), -15.9%. For `O=C(NCCc1ccn(-c2ccccc2)n1)N1CCSCC1`, the cytotoxicity at 10 µM is -2.71%. Under `Cc1cc(C)n(CCN2CCC(N(C)Cc3nnc(C)n3C)C2)n1` (stereo unspecified) stands 2.35%; under `COCCN1CCN(C(C)C(=O)Nc2ccnn2C(C)C)CC1` (stereo unspecified), -8.83%; under `Cc1ccc(NC(=O)c2ncc(C(N)=O)cc2Cl)cc1F`, -3.53%. As to `CCS(=O)(=O)N1CC[C@H]2OCC[C@@]2(C(=O)NC)C1`, the cytotoxicity at 10 µM is -72.6%.

Regarding `O=C(NC[C@H]1OC[C@@H]2CCN(C3CCOCC3)C[C@@H]21)c1ccncc1`, the cytotoxicity at 10 µM came to 4.98%. With `c1ccc(Cn2cc(CNc3ncnc4c3CCNCC4)cn2)cc1`, the cytotoxicity at 10 µM amounted to 1.99%. On to `CN(C)S(=O)(=O)c1ccc(CNC(=O)c2cn3c(n2)CNCC3)cc1`, for which the cytotoxicity at 10 µM was 16.9%. The figure for `COCCNCc1ccc(OCC(=O)NC(C)(C)C)cc1` is -8.08%; for `COC(=O)c1cc(OC)ccc1NCC(=O)NCC(=O)N1CCCC1` it is 0.431%; for `CN(C)S(=O)(=O)CCNc1ncc2c(n1)CCN2c1ccccc1` it is -5.6%. The figure for `Cc1ncc(CN2CCCC(O)(c3ccc(F)cc3)CC2)n1C` (stereo unspecified) is -4.04%.

As for `CCN(C)c1ncnc2c1CCN(Cc1ccc(OC)cc1)CC2`, the cytotoxicity at 10 µM was 9.88%. Regarding `O=C(NCc1ccco1)[C@H]1C[C@@H]2CCN(c3ncccn3)C[C@H]2O1`, the cytotoxicity at 10 µM amounted to 7.1%. Under `Cn1nc(C2CCN(C(=O)c3cnccn3)C2)cc1CCO` (stereo unspecified) stands 9.95%; under `CC(C)OC[C@H]1CCC[C@]12CN(C(=O)C1CCOCC1)CCO2`, -99.1%; under `O=C(C1CCOCC1)N1CC[C@@H](O)[C@@H]1Cc1ccncc1`, -2.36%. `O=C(c1ccc(C2CCCO2)s1)N1CCS(=O)(=O)CC1` (stereo unspecified): the cytotoxicity at 10 µM was -14.8%. The figure for `CC(=O)NCCCn1ncc2c(C)cccc21` is 9.68%. The figure for `CN(C)C(=O)CCCn1ccc(NC(=O)NCc2cccc(F)c2)n1` is 6.85%; for `CCC(C)Oc1cc(C(=O)Nc2nnc(C(C)C)[nH]2)ccn1` (stereo unspecified) it is -11.2%. Under `Cn1nc(CO)c2c1CCN(c1ncnc3c1CCNC3)C2` stands -0.132%; under `CCc1nc(C)sc1C(=O)N1CCN(c2ncccc2C)CC1`, 1.39%; under `COc1ccc(-c2ccc(C(=O)N3CCC[C@@H]3CO)o2)cc1`, 7.44%. With `CN(C)CCn1ccnc1C1CCN(C(=O)CCc2ccncc2)CC1`, the cytotoxicity at 10 µM is -9.67%. Under `COC(=O)c1cccc2nc([C@H]3CCN(Cc4ccccc4F)C3)oc12` stands -5.46%; under `COc1ccc(C(=O)C2CCCN(c3nccc(N)n3)C2)c(C)c1` (stereo unspecified), 5.67%; under `Cc1ccccc1Cc1nc(CSc2nnc(N)n2C2CC2)no1`, 18%.

On to `COCCCN(Cc1ccccn1)S(=O)(=O)c1ccc(OC)cc1`, for which the cytotoxicity at 10 µM worked out at 5.85%. In the case of `CCC(C)(NCC(=O)OC)c1nc(C)cs1` (stereo unspecified), the cytotoxicity at 10 µM was -3.94%.

For `CC(C)c1nc(CN(C)C2CCN(Cc3nnc(C4CC4)o3)C2)no1` (stereo unspecified), the cytotoxicity at 10 µM turned out to be 5.87%. Under `O=C(NC[C@H]1OC[C@@H](NC2COC2)[C@@H]1O)c1cccs1` stands 0.0331%; under `CCc1noc(CN2CCCC(Cn3nc(C)nc3C)C2)n1` (stereo unspecified), -6.31%; under `COc1ccccc1OCC(=O)NCC(O)(c1cccs1)C1CC1` (stereo unspecified), -5%. The figure for `COCc1cc(CN(C)C(C(=O)O)c2cc(C)c(OC)c(C)c2)n[nH]1` (stereo unspecified) is 1.07%; for `COCCN(C)C(C(=O)O)c1ccc(Cl)c(F)c1` (stereo unspecified) it is -2.46%; for `COc1cc(C)cc(C(C(=O)O)N2CCN(C3CCCC3)CC2)c1OC` (stereo unspecified) it is -4.27%.

Consider `CC(NC(=O)CNc1cc2c(cc1Cl)OCCO2)c1ccco1` (stereo unspecified), for which the cytotoxicity at 10 µM is -1.31%. Take `CCNC(=O)C1CCN(c2cc(-c3ccccc3)nc3ccnn23)C1` (stereo unspecified): the cytotoxicity at 10 µM was -16.9%.

`Cc1cc2n(n1)CC(CNCc1ccc(-n3cccn3)nc1)CN2` (stereo unspecified): the cytotoxicity at 10 µM was -10.5%. Under `CN(CC(N)=O)CC(=O)N1CC=C(c2ccccc2)CC1` stands -5.1%.

Consider `CC(=O)N1[C@H](CN(C)C)C[C@@H]2CN(C(=O)c3ccsc3)CC[C@@H]21`, for which the cytotoxicity at 10 µM was -0.744%.

`CC(C)=CCC1(C(=O)O)CCCN(c2ccnc(C)n2)C1` (stereo unspecified): the cytotoxicity at 10 µM is -0.842%. On to `O=C([C@H]1COC[C@H]2CN(C3CCCC3)C[C@H]21)N1CCCCO1`, for which the cytotoxicity at 10 µM was -9.47%. Under `c1ccc(CN2CC[C@@H]3O[C@@H](COCC4CCOCC4)CC[C@@H]32)nc1` stands -1.98%; under `CC(=O)N1CCCC1(C)c1nc(C)no1` (stereo unspecified), 2.71%; under `Cc1ccc(C)c(CC(=O)NC2CCS(=O)(=O)CC2)c1`, -9.56%. The figure for `COCCN(Cc1ccoc1)C(=O)c1ccc(Cl)s1` is 12.3%; for `CN(Cc1nccs1)C1CCN(c2cccc(-c3cscn3)c2)CC1` it is -1.26%; for `O=C(Cc1ccc2c(c1)CCO2)N1CCN(c2ccncc2)CC1` it is -4.8%. The figure for `Cn1cc(CN2CCC(CCC(=O)Nc3ccccc3Cl)CC2)cn1` is -2.98%.

With `O=C1CCCN1Cc1ncn2c1CN(C(=O)N1CCCC1)CCC2`, the cytotoxicity at 10 µM was -2.36%. With `Cc1nc(C2CCCN(C(=O)c3ccc(OCC4CC4)nc3)C2)no1` (stereo unspecified), the cytotoxicity at 10 µM is -4.41%. Under `CCCNC(=O)CSc1nnc2[nH]c(=O)c3c(n12)CCCC3` stands -83.3%. Under `CCCc1n[nH]c(C2CN(C(=O)Cn3ccccc3=O)CCO2)n1` (stereo unspecified) stands -1.33%.

As for `CC1CN(C(=O)c2ccc(C(N)=O)cc2)c2ccc(F)cc2O1` (stereo unspecified), the cytotoxicity at 10 µM came to 8.07%.

Take `CS(=O)(=O)CCC(=O)N(CCc1cccc(F)c1)C1CC1`: the cytotoxicity at 10 µM is -5.82%. In the case of `Cc1cc(C)n(C2CN(CC(=O)NC3CCOCC3)C2)n1`, the cytotoxicity at 10 µM is -3.92%.

Take `CCSCc1ccnc(NC(=O)C2CCOC2)c1` (stereo unspecified): the cytotoxicity at 10 µM turned out to be 0.841%. Under `Cc1nccc(-c2ccccc2)c1C(=O)N1CC[C@](C)(O)C(C)(C)C1` stands -3.45%.

Turning to `CCC1CCCCN1Cc1ncc(C(C)(C)C)o1` (stereo unspecified), the cytotoxicity at 10 µM was -3.48%.

As for `CN(C)CC(Nc1nc(N)nc2c1CCNCC2)c1ccccc1` (stereo unspecified), the cytotoxicity at 10 µM is -2.92%.

Take `CCn1cc(NC(=O)C2CCN(Cc3nc(C)c(C)o3)CC2)cn1`: the cytotoxicity at 10 µM turned out to be 5.3%.

For the molecule `COc1c(C2CCCN2C(=O)c2cscn2)c(C)nn1C` (stereo unspecified), the cytotoxicity at 10 µM is 5.77%. The figure for `CCOC(=O)CNC(=O)N1CCC(OC)c2ccccc2N(C)C(=O)C1` (stereo unspecified) is 3.36%; for `COc1cc(CNCc2ccnc(N3CCOCC3)c2)cc(OC)c1` it is 6.1%. As to `O=C(CN1CCNCC1)N1CC[C@@H](c2ccc3ccccc3c2)[C@H](O)C1`, the cytotoxicity at 10 µM is -8.9%. Regarding `COCCCNCc1cc(O)c2cc(C)cc(C)c2n1`, the cytotoxicity at 10 µM was -6.31%. As to `COc1ccc(COCC(O)CN2CCC(c3ccn[nH]3)CC2)cc1` (stereo unspecified), the cytotoxicity at 10 µM was -0.975%. In the case of `COc1ccc(C(=O)N2CCCCC2c2ccccn2)c(OC)n1` (stereo unspecified), the cytotoxicity at 10 µM is -0.649%.

As for `Cc1cccc(-c2nccn2-c2cccc(CC(=O)O)c2)n1`, the cytotoxicity at 10 µM was determined as 4.55%.

In the case of `Cn1nc(CO)c2c1CCN(c1ncnc3c1CCNCC3)C2`, the cytotoxicity at 10 µM was found to be 0.549%. The figure for `COCCn1ccnc1C1CCCN(C(=O)c2ccccc2C#N)C1` (stereo unspecified) is -0.675%. The figure for `CC(C)Oc1cccc(CNC(=O)N2CCC(N3CC=CC3)C2)c1` (stereo unspecified) is 0.477%; for `NC1(c2nc(-c3ccccc3)cc(=O)[nH]2)CCCC1` it is 1.47%. The figure for `CC(=O)Nc1nc(C(=O)NCc2ccc(N3CCOCC3)nc2)cs1` is -14%; for `CC(=O)N1CCC(c2nnc3ccc(C(=O)NCC(C)C)cn23)C1` (stereo unspecified) it is -108%; for `COC(=O)CCC(=O)N1CCC2(CN(Cc3cccc(Cl)c3)C2)C1` it is -62.4%. With `COCC1CN(Cc2ccoc2)Cc2nn(C)cc21` (stereo unspecified), the cytotoxicity at 10 µM is -81.7%. The figure for `CC(C)c1noc(-c2ccnc(-n3cnc(C(=O)O)c3)c2)n1` is 0.715%.
